Molecular target: T1, OR1L3 (Homo sapiens) (UniProt Q8NH93)
T1 sequence (whole entry): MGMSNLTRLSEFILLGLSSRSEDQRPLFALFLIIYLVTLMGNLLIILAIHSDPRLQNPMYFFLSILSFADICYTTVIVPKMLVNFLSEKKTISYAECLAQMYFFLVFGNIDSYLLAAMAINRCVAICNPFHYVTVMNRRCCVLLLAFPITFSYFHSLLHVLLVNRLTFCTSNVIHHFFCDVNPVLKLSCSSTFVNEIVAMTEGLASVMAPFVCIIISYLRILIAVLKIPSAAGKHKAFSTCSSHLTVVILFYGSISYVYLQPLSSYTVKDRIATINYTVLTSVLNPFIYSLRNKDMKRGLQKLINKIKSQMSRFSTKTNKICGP
Conditions: stereoisomer not certain
Summary of the method: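 Whether a receptor–molecule pair is responsive (active) rests on the original authors' judgment that its measured signal was statistically different from baseline. Pairs without that judgment are non-responsive (inactive). Sources used varied assay methods, commonly transient luciferase assays in mammalian cell lines.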
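Also: active if original authors judged signal statistically different from baseline.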

CCOC(=O)CC1(C)OCCO1
odorant receptor agonist call: inactive

C=CCOC(=O)COCCC(C)C
odorant receptor agonist call: inactive

CC(C)(C)C1CCCCC1OCCCCO (stereo not drawn)
odorant receptor agonist call: inactive

CC=CC(=O)C1C(C)=CCCC1(C)C (stereo not drawn)
odorant receptor agonist call: active

CC1=CCC2CC1C2(C)C (stereo not drawn)
odorant receptor agonist call: inactive

CCCCCC1COCCC1OC(C)=O (stereo not drawn)
odorant receptor agonist call: inactive

CC1CC(C)(c2ccccc2)CO1 (stereo not drawn)
odorant receptor agonist call: inactive

CCC(=O)C=CC1C(C)=CCCC1(C)C (stereo not drawn)
odorant receptor agonist call: inactive

Cc1occc(=O)c1OC(=O)C(C)C
odorant receptor agonist call: inactive

CCCCCCCCC(OC(C)=O)OC(C)=O
odorant receptor agonist call: inactive

C=CC(C)(O)CCC=C(C)CCC=C(C)C (stereo not drawn)
odorant receptor agonist call: inactive

Cc1ccc(C(C)C)cc1O
odorant receptor agonist call: inactive

C=CC(C)(CCC=C(C)C)OC(C)=O (stereo not drawn)
odorant receptor agonist call: inactive

COc1ccc(C)cc1
odorant receptor agonist call: inactive

CCc1ccc(CC(C)(C)C=O)cc1
odorant receptor agonist call: inactive

OCc1ccccc1
odorant receptor agonist call: inactive

CCCCCC1C(=O)CCC1CC(=O)OC (stereo not drawn)
odorant receptor agonist call: inactive

CCCCC1CCC(=O)O1 (stereo not drawn)
odorant receptor agonist call: inactive

CC(=O)OCc1ccccc1
odorant receptor agonist call: inactive

CCCC(C)C(=O)OCC (stereo not drawn)
odorant receptor agonist call: inactive

CC(C)=CCCC(C)CC=O (stereo not drawn)
odorant receptor agonist call: inactive

CCC=C(C)C(O)CCCCC (stereo not drawn)
odorant receptor agonist call: inactive

CC(=O)C=CC1=C(C)CCCC1(C)C
odorant receptor agonist call: inactive
